Mdm2-MdmX inh = inhibitors of human Mdm2/MdmX interaction; O15151+Q00987; SaOS-2 split-luciferase Mdm2/MdmX complementation, luminescence; inhibition, % at 8 µM; actives 3% (n = 330,000);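 active = inhibition of at least 50% at 8 µM in the primary screen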
Target sequence (O15151 whole entry, looked up): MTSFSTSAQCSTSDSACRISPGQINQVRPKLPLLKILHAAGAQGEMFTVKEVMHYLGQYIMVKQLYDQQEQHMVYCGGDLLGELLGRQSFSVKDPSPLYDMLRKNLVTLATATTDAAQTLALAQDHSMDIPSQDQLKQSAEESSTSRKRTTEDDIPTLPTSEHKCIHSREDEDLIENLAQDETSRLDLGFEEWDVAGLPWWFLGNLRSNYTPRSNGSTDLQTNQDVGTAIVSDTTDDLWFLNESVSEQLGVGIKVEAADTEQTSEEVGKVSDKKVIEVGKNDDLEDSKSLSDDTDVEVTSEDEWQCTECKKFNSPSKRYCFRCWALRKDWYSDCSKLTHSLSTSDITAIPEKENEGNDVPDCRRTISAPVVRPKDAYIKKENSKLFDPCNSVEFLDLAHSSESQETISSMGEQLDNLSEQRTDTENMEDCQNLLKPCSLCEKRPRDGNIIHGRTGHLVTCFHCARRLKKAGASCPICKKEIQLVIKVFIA
Target sequence (Q00987 whole entry, looked up): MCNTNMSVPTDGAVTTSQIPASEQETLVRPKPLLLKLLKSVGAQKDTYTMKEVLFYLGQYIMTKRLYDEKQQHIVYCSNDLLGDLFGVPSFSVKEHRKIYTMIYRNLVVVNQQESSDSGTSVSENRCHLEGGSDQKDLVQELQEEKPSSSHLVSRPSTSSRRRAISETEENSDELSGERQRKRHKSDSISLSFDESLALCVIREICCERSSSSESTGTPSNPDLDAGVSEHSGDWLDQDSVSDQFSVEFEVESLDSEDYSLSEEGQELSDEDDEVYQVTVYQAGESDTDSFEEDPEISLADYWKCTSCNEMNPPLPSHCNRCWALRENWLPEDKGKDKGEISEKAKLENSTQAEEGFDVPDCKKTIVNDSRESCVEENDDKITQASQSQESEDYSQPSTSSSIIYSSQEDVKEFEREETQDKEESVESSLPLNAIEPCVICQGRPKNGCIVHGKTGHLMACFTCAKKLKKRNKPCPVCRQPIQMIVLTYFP
CSC inhib = blocks cancer stem cells. cancer stem cell-like cells viability, luminescence. inhibition, % at 7.5 µM. actives 1.1% (n = 300,000); in the data active = inhibition above about 75%; inconclusive = no clear call, values can overlap the other calls; tested in HMLE shEcad cells
SKKanGAS inh = inhibitors of SKKanGAS S. pyogenes growth in kanamycin (SK-promoter or general growth effect) | BacTiter-Glo, 6 h | inhibition, % at 7.5 µM | actives 1.3% (n = 300,000) | AID 1662;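 active = mean replicate score, as percent of positive control median, at least 50; inconclusive = mean below 50 but one replicate at or above 50; inactive = mean and every replicate below 50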;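 also: strain carries kanamycin resistance gene driven by streptokinase promoter and grows in 40 µg/ml kanamycin; loss of luminescence reflects streptokinase promoter inhibition or plain growth inhibition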
UPR CHOP act = apoptotic UPR (CHOP) activation; CHO-CHOP luciferase reporter, luminescence; percent of tunicamycin response over DMSO baseline; activation, % at 10 µM; actives 0.34% (n = 330,000);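 active = at 10 µM dose, activation of 40% or more, normalized to positive control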
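Evaluation: % reporter activation, DMSO baseline versus tunicamycin full activation; System: CHO-CHOP luciferase reporter cell line; Input: 500 cells/well; Incubation: 6 h compound treatment, 37 °C; Measured by: Steady-Glo luciferase luminescence; Dosing: one dose, 10 µM in 0.5% DMSO; Buffer or medium: F12 medium, 10% FBS; Benchmarks: positive tunicamycin 10 µg/mL, negative DMSO alone.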
Beta cell apopt = beta cell apoptosis inhibition | actives 0.8% (n = 300,000) | INS-1E cytokine-induced death, ATP luminescence, 48 h; percent of positive-control rescue, neutral wells zero | protection from apoptosis, % (concentration not given with the values) | AID 435005;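 active = Every replicate reaches about 75%, or at least half do and their mean reaches it too, limit read from the data; inconclusive = At least half of replicates reach the limit but their mean does not; inactive = Under half of replicates reach the limit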;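 also: higher means more ATP so stronger rescue from cytokine killing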
XBP1 UPR activ = activators of adaptive arm of unfolded protein response (XBP1); CHO-XBP1 luciferase reporter, IRE1-XBP1 UPR activation, luminescence; percent of tunicamycin response, DMSO as zero; activation, % at 20 µM; actives 0.33% (n = 330,000); AID 463104;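 active = versus positive control, 20 µM dose yields 30% or more activation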
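assay system = CHO-XBP1 luciferase reporter cells | amount = 1000 cells/well | buffer or medium = F12 plus 10% FBS | compound dosing = single point, 20 µM final compound, 1% DMSO | incubation = 16-18 h cell attachment at 37 °C, then 6 h compound exposure | detection = Steady-Glo luminescence read | controls = tunicamycin 10 µg/mL and vehicle-only wells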
Mdm2-MdmX conf = confirmation of human Mdm2/MdmX interaction inhibitors; actives 55% (n = 10,000); shares compounds with Mdm2-MdmX inh; Mdm2-MdmX binding, luminescent assay; AID 489028; inhibition, % at 8 µM; in the data active = inhibition above about 40%
Full FLuc ctr = full-length luciferase inhibition in Mdm2/MdmX counter-screen; AID 504607; inhibition, % at 8 µM; shares compounds with Mdm2-MdmX inh; SaOS-2 full-length luciferase counterscreen, luminescence; actives 77% (n = 6,200);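 active = mean inhibition at 8 µM reaching about 37%, which flags the compound as non-specific, limit read from the data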;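 also: p53-null SaOS-2 cells with luciferase driven by a doxycycline-inducible promoter; compound on cells about two nights before reading with doxycycline added after day one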
Each line names hits and unclear results; the compound was inactive in the other large screens (follow-up assays come after a bar, where shown). A selection: hits, their analogues and other compounds. The true share with any hit is near 4.8%.

COc1cc(CNC(=O)C2CCC(=O)N(C3CCCCCC3)C2)cc(OC)c1 (stereo not drawn)	none
NCCCC[C@H]1CNC(=O)C(=O)N1CCCCC1CCCCC1	none
O=C(O)c1ccc(NC2=C(n3nnc4ccccc43)C(=O)c3ccccc3C2=O)cc1	none
COc1ccc(C)cc1NC(=O)C1CCC(CNc2c(N3CCOCC3)c(=O)c2=O)CC1 (stereo not drawn)	none
Cc1c(NC(=S)NC(=O)c2sc3ccccc3c2Cl)cccc1C(=O)O	none
O=C(OCC(=O)N1CCN(C(=O)c2ccco2)CC1)c1cc(-c2ccccc2)nc2ccccc12	none
COc1cccc(-c2c(C#N)c(N)nc3c2c(C)nn3-c2ccccc2)c1O	none
CN1CCN(c2ccc([N+](=O)[O-])cc2/C=N/NC(=O)c2cccc([N+](=O)[O-])c2)CC1	Mdm2-MdmX inh 51.3 | Mdm2-MdmX conf inactive
Cn1c(C(=O)NCc2ccccc2)cc2oc3ccccc3c21	Mdm2-MdmX inh 88 | Mdm2-MdmX conf 87 | Full FLuc ctr inactive
CN(C)c1ccc(CNc2ccc3c(c2)ncn3C(C)(C)C)cc1	none
O=C1c2ccccc2-c2n[nH]c(=O)c3ccc(N4CCCCC4)c1c23	Mdm2-MdmX inh 52.4 | Mdm2-MdmX conf inactive
CC(Oc1ccccc1)C(=O)Nc1ccc(NC(=O)c2ccccc2)cc1 (stereo not drawn)	Mdm2-MdmX inh 66 | Mdm2-MdmX conf inactive | Full FLuc ctr 52
COc1ccc(CCNC(=O)C2CCCN(S(C)(=O)=O)C2)cc1 (stereo not drawn)	none
CC(C)=CCc1cc2c(=O)c3c(O)c4c(cc3oc2c(O)c1O)OC(C)C4(C)C (stereo not drawn)	Mdm2-MdmX inh 92, SKKanGAS inh 103, Beta cell apopt 109 | Mdm2-MdmX conf inactive | Full FLuc ctr 63
Cc1ccc(NC(=O)CN2C(=O)CC(C)S(=O)(=O)c3ccccc32)cc1 (stereo not drawn)	none
CCN(CC)CCCNc1ccc(-c2nnc(-c3ccc(OCC(C)C)cc3)o2)cn1	Mdm2-MdmX inh 100.4, CSC inhib 103.1 | Mdm2-MdmX conf 87.7 | Full FLuc ctr inactive
COc1ccc(CNC(=O)COC(=O)[C@H](Cc2ccccc2)NC(=O)c2cccs2)cc1	none (no result: SKKanGAS inh)
CC(C)N1CCC2(CC1)N=C(c1ccc3c(c1)OCO3)CC(c1cc(Cl)ccc1O)N2 (stereo not drawn)	Mdm2-MdmX inh 69.6 | Mdm2-MdmX conf inactive
CCC(O)(CC)C(=O)NN(C(=O)CCl)c1ccccc1	none
COc1ccc(CCn2c(=N)c(C(=O)NCC3CCCO3)cc3c(=O)n4cccc(C)c4nc32)cc1 (stereo not drawn)	Mdm2-MdmX inh 53 | Mdm2-MdmX conf inactive
CCCCc1ccc(S(=O)(=O)NCCCN2CCCC2=O)cc1	none
CCOc1ccc(-c2nnc3ccc(SCC(=O)N4CCCCC4)nn23)cc1	none
O=C(NC1CCCC1)C(c1cccnc1)N(C(=O)c1csnn1)c1ccccc1 (stereo not drawn)	none
c1csc(-c2nc3c4ccccc4c4ccccc4c3[nH]2)c1	none
COc1ccc(F)cc1CSc1nnnn1-c1ccc(O)cc1	none (no result: Beta cell apopt)
Cn1c(=O)[nH]c(=O)c2c1nc([N+](=O)[O-])n2Cc1ccccc1	Mdm2-MdmX inh 96, Beta cell apopt 98 | Mdm2-MdmX conf 79 | Full FLuc ctr 56
CS(=O)(=O)c1ccc(Cl)c(NC(=O)CSc2nnc(-c3cccs3)n2N)c1	none (no result: SKKanGAS inh)
CCN(CC)CCNC(=O)c1[nH]c2ccc(OCc3ccccc3)cc2c1C	Mdm2-MdmX inh 61, CSC inhib 83 | Mdm2-MdmX conf inactive | Full FLuc ctr 69
CCC(C)[C@H]1COCCS(=O)(=O)N1Cc1ccc(Br)cc1 (stereo partly drawn)	none
COc1cccc(/C=N/NC(=O)c2cc3c(OC)ccc(OC)c3[nH]2)c1O	Mdm2-MdmX inh 62, CSC inhib 103, SKKanGAS inh 106, Beta cell apopt 86 | Mdm2-MdmX conf 63 | Full FLuc ctr 38
COc1cccc(C(=O)N2CCC(CCC(=O)Nc3cccc(C)c3)CC2)c1	none (no result: Beta cell apopt)
Cc1ccc(C(C)C)cc1S(=O)(=O)NCc1ccccn1	none
Cc1ccc(/C=N/NC(=O)c2c(C)nc3ccc(Br)cn23)cc1	Mdm2-MdmX inh 50.4 | Mdm2-MdmX conf 54.6 | Full FLuc ctr 53.4
O=C(Cc1cccs1)NNC(=S)NCc1ccc(Cl)cc1	none
COc1ccc(CCNC(=O)c2cc3c(=O)n4cccc(C)c4nc3n(CCCN3CCOCC3)c2=N)cc1	Mdm2-MdmX inh 65 | Mdm2-MdmX conf inactive
CC(C)C[C@@H](CN=[N+]=[N-])N1CCN(Cc2ccccc2)CCC1=O	none
COC(=O)c1cc(=O)n(Cc2ccco2)c(=Nc2ccc(F)cc2)s1	Mdm2-MdmX inh 58 | Mdm2-MdmX conf inactive
Cc1ccc2sc(N(CCCN(C)C)C(=O)c3ccc(S(=O)(=O)N4CCCCCC4)cc3)nc2c1C	Mdm2-MdmX inh 63, CSC inhib 77 (no result: Beta cell apopt) | Mdm2-MdmX conf inactive | Full FLuc ctr 89
C=CCNC(=O)C1CCN(S(=O)(=O)c2cccs2)CC1	none (no result: Beta cell apopt)
CCn1ncc(CN2CCCC(C(=O)Nc3cccc(-c4cc5ccccc5[nH]4)c3)C2)c1C (stereo not drawn)	Mdm2-MdmX inh 59 | Mdm2-MdmX conf inactive
COC(=O)c1nn(-c2ccccc2)c(Cl)c1/C=N/OCc1ccc(Cl)cc1Cl	Mdm2-MdmX inh 58 | Mdm2-MdmX conf inactive
CCOc1ccc(CN(C)C(=O)CCl)cc1	Mdm2-MdmX inh 56 | Mdm2-MdmX conf inactive
COc1ccc(S(=O)(=O)Nc2ncccc2C)c2ccccc12	none
CCc1ccc(C(=O)Nc2nc3ccccc3[nH]2)cc1	Mdm2-MdmX inh 56, SKKanGAS inh 63 | Mdm2-MdmX conf 52 | Full FLuc ctr 72
Cc1cc(C(=O)COC(=O)c2ccc[nH]c2=O)c(C)n1-c1ccccc1F	none
O=C1c2ccccc2C(=O)c2c1oc(C(F)(F)F)c2C(=O)c1ccccc1	Mdm2-MdmX inh 84, CSC inhib 117, SKKanGAS inh 106, Beta cell apopt 123 | Mdm2-MdmX conf 82 | Full FLuc ctr 50
O=C(Cc1c[nH]c2ccccc12)Nc1nnc(C2CC2)s1	Mdm2-MdmX inh 79 | Mdm2-MdmX conf 65 | Full FLuc ctr 84
COC(=O)c1ccc2c(=O)[nH]c(COC(=O)CCC(=O)c3ccc(Cl)cc3)nc2c1	none
NCCCNCCCCNCCCN	none (no result: CSC inhib, SKKanGAS inh, Beta cell apopt)
CCC(C)N(C(=O)Cn1c(=O)cnc2ccccc21)C1CCS(=O)(=O)C1 (stereo not drawn)	none (no result: CSC inhib)
COc1ccc(C2=CC(=O)C[C@H](c3ccc(OC)c(OC)c3)C2)cn1	none (no result: SKKanGAS inh)

Source: PubChem
